In ChEMBL document CHEMBL1155882, “Selective nucleoside triphosphate diphosphohydrolase-2 (NTPDase2) inhibitors: nucleotide mimetics derived from uridine-5'-carboxamide” (J Med Chem, 2008):
Active and inactive are the calls of the source. No cut-off for these calls is given here.

Key:
[1] = molecular target: T1, Ectonucleoside triphosphate diphosphohydrolase 8 (Homo sapiens, UniProt Q5MY95); experiment: Inhibition of human NTPDase 8 expressed in COS7 cells; type: cell-based, COS-7
T1 sequence (Q5MY95 whole entry): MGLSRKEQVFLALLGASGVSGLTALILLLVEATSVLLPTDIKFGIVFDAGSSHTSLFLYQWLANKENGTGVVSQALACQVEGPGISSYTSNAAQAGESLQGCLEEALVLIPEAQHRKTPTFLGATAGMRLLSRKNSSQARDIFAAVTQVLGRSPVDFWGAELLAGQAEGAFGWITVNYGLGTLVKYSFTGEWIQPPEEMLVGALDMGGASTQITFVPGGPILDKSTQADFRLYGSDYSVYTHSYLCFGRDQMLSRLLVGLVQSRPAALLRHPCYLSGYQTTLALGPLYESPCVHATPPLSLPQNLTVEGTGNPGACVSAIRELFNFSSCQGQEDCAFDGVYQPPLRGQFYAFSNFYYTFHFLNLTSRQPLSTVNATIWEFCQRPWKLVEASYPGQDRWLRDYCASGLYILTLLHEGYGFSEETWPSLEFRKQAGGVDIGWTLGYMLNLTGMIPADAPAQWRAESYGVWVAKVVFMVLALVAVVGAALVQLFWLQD
Summary of the method: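 NTPDase2 membranes come from stably transfected HEK 293 cells; NTPDase3 and NTPDase8 are transiently expressed in COS-7 cells as crude protein extracts. Buffer is 140 mM NaCl, 5 mM KCl, 1 mM MgCl2, 2 mM CaCl2, 10 mM HEPES pH 7.4, with 400 μM ATP, 37 °C, 10 min, stopped at 99 °C. Products are read by capillary electrophoresis (UV 210 nm, UMP internal standard).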

P2Y purinoceptor 4 [2] = molecular target: T2, P2Y purinoceptor 4 (Homo sapiens, UniProt P51582); experiment: Antagonist activity at human P2Y4 receptor expressed in human 1321N1 cells assessed as inhibition of UTP-induced intracellular calcium mobilization by FLUOstar plate reader; type: functional, cell-based
P2Y purinoceptor 6 = P2Y purinoceptor 6 (Rattus norvegicus, UniProt Q63371); experiment: Antagonist activity at rat P2Y6 receptor expressed in human 1321N1 cells assessed as inhibition of UDP-induced intracellular calcium mobilization by NOVOstar plate reader
P2Y purinoceptor 2 = P2Y purinoceptor 2 (Homo sapiens, UniProt P41231); experiment: Antagonist activity at human P2Y2 receptor expressed in human 1321N1 cells assessed as inhibition of UTP-induced intracellular calcium mobilization by FLUOstar plate reader; type: functional, cell-based
Summary of the method: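 Fura-2 AM-loaded astrocytoma cells expressing human P2Y2 receptor. Compound is tested at 0.1, 0.3, 1, 3, 10, 30 and 100 μM. The read-out is inhibition of UTP-induced intracellular calcium mobilization.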

[3] = Inhibition of rat NTPDase 3
[4] = molecular target: P2Y purinoceptor 6 (Rattus norvegicus) (UniProt Q63371); experiment: Antagonist activity at rat P2Y6 receptor expressed in human 1321N1 cells assessed as inhibition of UDP-induced intracellular calcium mobilization by NOVOstar plate reader
P2Y purinoceptor 4 [5] = molecular target: T2, P2Y purinoceptor 4; experiment: Antagonist activity at human P2Y4 receptor expressed in human 1321N1 cells assessed as inhibition of UTP-induced intracellular calcium mobilization at 100 uM by FLUOstar plate reader; type: functional, cell-based
Summary of the method: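 Human 1321N1 astrocytoma cells express human P2Y2 or P2Y4, or rat P2Y6. Cells are loaded with Fura-2 AM and preincubated with compound at 100 μM. Inhibition of agonist-induced intracellular calcium release is read as Fura-2 fluorescence. The agonist is UTP for P2Y2 and P2Y4, and UDP for P2Y6.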

P2Y purinoceptor 2, sequence (P41231 whole entry): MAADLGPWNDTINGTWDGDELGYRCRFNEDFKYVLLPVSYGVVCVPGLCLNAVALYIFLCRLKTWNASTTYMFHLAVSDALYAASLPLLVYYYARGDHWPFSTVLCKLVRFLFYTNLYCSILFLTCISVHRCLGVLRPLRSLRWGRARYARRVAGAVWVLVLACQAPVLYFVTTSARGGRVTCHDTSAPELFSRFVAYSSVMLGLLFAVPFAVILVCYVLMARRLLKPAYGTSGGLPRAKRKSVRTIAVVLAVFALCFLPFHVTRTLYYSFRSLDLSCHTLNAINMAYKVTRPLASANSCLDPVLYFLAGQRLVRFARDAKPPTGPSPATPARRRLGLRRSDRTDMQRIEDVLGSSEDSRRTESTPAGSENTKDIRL
T2 sequence (P51582 whole entry): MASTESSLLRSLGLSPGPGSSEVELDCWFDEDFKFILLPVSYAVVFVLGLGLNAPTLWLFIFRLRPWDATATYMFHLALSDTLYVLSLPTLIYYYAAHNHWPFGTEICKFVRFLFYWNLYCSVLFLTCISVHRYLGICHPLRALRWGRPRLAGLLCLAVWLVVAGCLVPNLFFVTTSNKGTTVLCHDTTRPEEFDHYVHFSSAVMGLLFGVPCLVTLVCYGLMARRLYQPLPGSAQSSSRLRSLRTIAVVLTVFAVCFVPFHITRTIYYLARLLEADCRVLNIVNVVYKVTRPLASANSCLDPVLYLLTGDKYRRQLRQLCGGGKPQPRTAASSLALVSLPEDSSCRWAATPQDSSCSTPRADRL
P2Y purinoceptor 6, sequence (Q63371 whole entry): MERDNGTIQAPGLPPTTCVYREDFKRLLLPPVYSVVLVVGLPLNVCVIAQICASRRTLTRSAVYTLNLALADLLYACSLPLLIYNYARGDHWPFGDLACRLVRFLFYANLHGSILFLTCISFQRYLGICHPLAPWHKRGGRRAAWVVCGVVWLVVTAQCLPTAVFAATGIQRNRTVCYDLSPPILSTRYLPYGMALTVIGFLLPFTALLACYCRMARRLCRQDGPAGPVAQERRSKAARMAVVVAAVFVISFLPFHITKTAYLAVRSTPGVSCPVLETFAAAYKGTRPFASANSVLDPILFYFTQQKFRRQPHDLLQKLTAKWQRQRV

Ki [3] [µM] | IC50 [4] [µM] | Activity (P2Y purinoceptor 4 [5]) | SMILES | Ki [1] [µM] | IC50 (P2Y purinoceptor 4 [2]) [µM] | IC50 (P2Y purinoceptor 6) [µM] | IC50 (P2Y purinoceptor 2) [µM]
 |  |  | Nc1c(S(=O)(=O)O)cc(Nc2ccc(Nc3nc(Cl)nc(Nc4cccc(S(=O)(=O)O)c4)n3)c(S(=O)(=O)O)c2)c2c1C(=O)c1ccccc1C2=O [RB 2] | > 100 | 5.75 | 4.34 | 12
12.7 | 27 | inactive | Cc1ccc(C(=O)Nc2ccc(S(=O)(=O)O)c3cc(S(=O)(=O)O)cc(S(=O)(=O)O)c23)cc1NC(=O)c1cccc(NC(=O)Nc2cccc(C(=O)Nc3cc(C(=O)Nc4ccc(S(=O)(=O)O)c5cc(S(=O)(=O)O)cc(S(=O)(=O)O)c45)ccc3C)c2)c1 [SURAMIN] | > 100 |  |  | 50
